Sampled rows, rich in hits. Any-hit rate of the full collection: about 2.3%.
TRPC4 potent = TRPC4 (mouse) allosteric potentiation; Q9QUQ5; HEK293 TRPC4beta/mu-opioid, DAMGO EC20, Fluo-4 Ca2+ flux; hits give high values; B-score at 10 µM; hit rate 0.42% among 310,000; AID 2227;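 active = B-score of calcium response area above 5 SD of library B-scores, with initial fluorescence ratio within 5 SD of library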
TRPC4 block = inhibitors of mouse TRPC4 channel | hit rate 0.39% among 300,000 | AID 2247 | B-score at 10 µM | Q9QUQ5 | HEK293 TRPC4beta/mu-opioid, DAMGO-evoked Fluo4 calcium flux; hits give low values;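 active = B-score over 3 SD under the library average, no early fluorescence shift, positive overall ratio signal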
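test system = HEK293 cells with stable TRPC4beta plus mu-opioid receptor expression | detection = Fluo4 Ca2+ flux fluorescence | read-out = integrated fluorescence ratio relative to baseline, converted to per-well B score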
TRPC6 act = mouse TRPC6 channel activation; B-score at 10 µM; Q61143; hit rate 0.13% among 310,000; AID 2550; HEK293-TRPC6 membrane potential dye fluorescence; hits give high values;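 active = B-score of the integrated fluorescence ratio above library mean plus 3 SD, and starting fluorescence ratio within library mean plus 5 SD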;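 also: higher score means more depolarization so channel activation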
Target sequence (Q61143 whole entry, looked up): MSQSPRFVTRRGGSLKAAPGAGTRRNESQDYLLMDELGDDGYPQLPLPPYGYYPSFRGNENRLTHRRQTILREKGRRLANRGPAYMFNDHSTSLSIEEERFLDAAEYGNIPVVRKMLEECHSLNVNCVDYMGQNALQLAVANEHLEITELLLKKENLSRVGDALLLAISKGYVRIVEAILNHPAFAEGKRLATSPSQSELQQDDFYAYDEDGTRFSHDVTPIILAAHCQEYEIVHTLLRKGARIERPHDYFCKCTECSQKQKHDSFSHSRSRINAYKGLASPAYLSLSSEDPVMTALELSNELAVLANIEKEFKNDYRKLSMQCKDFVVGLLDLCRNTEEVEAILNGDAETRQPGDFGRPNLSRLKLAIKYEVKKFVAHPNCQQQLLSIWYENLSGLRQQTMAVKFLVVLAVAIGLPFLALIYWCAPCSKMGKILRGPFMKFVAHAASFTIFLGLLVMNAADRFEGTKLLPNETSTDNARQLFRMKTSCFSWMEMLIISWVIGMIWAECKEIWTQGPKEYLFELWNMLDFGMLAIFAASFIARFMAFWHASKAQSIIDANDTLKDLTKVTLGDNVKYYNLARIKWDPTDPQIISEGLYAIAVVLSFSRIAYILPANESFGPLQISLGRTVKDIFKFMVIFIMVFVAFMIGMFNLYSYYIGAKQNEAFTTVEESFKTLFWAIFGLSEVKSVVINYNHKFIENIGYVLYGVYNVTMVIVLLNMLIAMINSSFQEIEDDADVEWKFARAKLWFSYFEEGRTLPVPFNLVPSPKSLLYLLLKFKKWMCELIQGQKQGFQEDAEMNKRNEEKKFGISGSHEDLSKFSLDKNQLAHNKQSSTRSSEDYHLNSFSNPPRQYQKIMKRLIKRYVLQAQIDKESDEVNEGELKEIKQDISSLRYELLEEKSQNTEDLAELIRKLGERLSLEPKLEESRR
TRPC6 inhibitor = inhibitors of mouse TRPC6 channel. HEK293-TRPC6, membrane potential dye, ACh-evoked depolarization; hits give low values. B-score at 10 µM. hit rate 1.1% among 310,000. AID 2553;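 active = B-score under library mean minus 3 SD, initial fluorescence not abnormally high, positive integrated signal ratio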;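 also: B-score derived from integrated fluorescence ratio over the kinetic read; more negative B-score means stronger inhibition of depolarization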
TRPC4 act = TRPC4 (mouse) channel activation; Q9QUQ5; HEK293 TRPC4beta/mu-opioid, Fluo4 calcium fluorescence; hits give high values; B-score at 10 µM; hit rate 0.49% among 310,000;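 active = B-score above 5 SD of library B-scores, and initial fluorescence ratio not above library mean plus 5 SD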;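 also: positive B-score marks a calcium rise read as TRPC4 activation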
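Material: HEK293 stable line with TRPC4beta plus mu-opioid receptor; technique: Fluo4 calcium-sensitive dye fluorescence, kinetic, 1 Hz baseline; timing: Fluo4 dye loading 45 min at room temperature, 110 s recording; controls: assay buffer as low control, maximal DAMGO as high control; read-out: integrated baseline-normalised fluorescence ratio, converted to per-well B score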
TRPC4 sel inh 2 = mouse TRPC4 off-target activity of TRPC6 inhibitors, second screen. HEK293 TRPC4/MOR, membrane potential dye fluorescence; channel activated by saturating DAMGO dose. AID 2776. inhibition, % at 10 µM. shares compounds with TRPC6 inhibitor. hit rate 42% among 920;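 active = compounds whose fluorescence signal differed from control wells by over 3 SD, either direction, in both duplicate plates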
TRPC4 spec = selectivity of TRPC6 inhibitors: effect on mouse TRPC4; shares compounds with TRPC6 inhibitor; HEK293 TRPC4/mu-opioid, membrane potential fluorescence; activity change, negative = inhibition, % at 10 µM; hit rate 61% among 920;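 active = rise or fall in signal beyond 3 SD of buffer-only wells in both replicate plates, either sign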;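 also: integrated kinetic ratio of fluorescence range over baseline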
HEK293 MPD ctr 2-1 = parental HEK293 nonspecific activity of TRPC6 inhibitors, second screen | shares compounds with TRPC6 inhibitor | parental HEK293 membrane potential dye fluorescence; maximal acetylcholine challenge after compound addition | signal change vs control, % at 10 µM | hit rate 31% among 920 | AID 2779;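 active = membrane potential signal moving either way by over 3 SD of the maximum-effect control, in both duplicate plates, meaning non-specific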
HEK293 MPD ctr-1 = parental HEK293 nonspecific activity of TRPC6 inhibitors; shares compounds with TRPC6 inhibitor; parental HEK293 membrane potential dye fluorescence; membrane potential signal change, % at 10 µM; hit rate 60% among 920;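 active = membrane potential signal shifting up or down by more than 3 SD of buffer-only wells, on both duplicate plates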
HEK293 MPD ctr-2 = parental HEK293 nonspecific activity of TRPC6 modulators | shares compounds with TRPC6 inhibitor | membrane potential dye fluorescence | membrane potential signal change, % at 10 µM | hit rate 51% among 2,400;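 active = membrane potential signal moves up or down beyond 5 SD from buffer-only wells, on both duplicate plates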
HEK293 MPD ctr 2-2 = second counter-screen for TRPC6 modulators: effect in parental HEK293 cells. shares compounds with TRPC6 inhibitor. membrane potential dye fluorescence; after compound, maximal acetylcholine stimulation. inhibition, % at 10 µM. hit rate 14% among 2,400. AID 488926;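 active = membrane potential signal drops by more than 5 SD from the mean control signal, in both duplicate plates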
TRPC4 ctr mod = selectivity of TRPC6 modulators against mouse TRPC4; HEK293 TRPC4/mu-opioid, membrane potential fluorescence; hit rate 69% among 2,400; percent change from control (negative = decrease, positive = increase), % at 10 µM; shares compounds with TRPC6 inhibitor;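 active = membrane potential signal moved up or down beyond 5 SD of buffer control wells, in both duplicate plates, actives on both sides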
TRPC4/MOR inh 2 = second selectivity test of TRPC6 modulators against mouse TRPC4 | shares compounds with TRPC6 inhibitor | HEK293 TRPC4/mu-opioid, membrane potential dye fluorescence; stimulated with maximal-effect DAMGO | inhibition, % at 10 µM | hit rate 55% among 2,400 | AID 488928;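 active = drop in membrane potential signal beyond 5 SD of the control wells in both duplicate plates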;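 also: TRPC4 counter screen for TRPC6 hits run under conditions tuned for TRPC6 not TRPC4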
TRPC6 block conf = confirmation of mouse TRPC6 inhibitors. inhibition, % at 10 µM. shares compounds with TRPC6 inhibitor. hit rate 43% among 3,300. HEK293-TRPC6, membrane potential dye, ACh-evoked depolarization;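 active = fluorescence ratio falls more than 5 SD below the full-stimulation control mean, in both duplicate runs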;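 also: integrated fluorescence ratio of peak minus minimum over baseline after agonist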
TRPC6 act confirm = mouse TRPC6 activator confirmation; HEK293-TRPC6 membrane potential dye fluorescence, FDSS; hit rate 11% among 2,800; activation, % at 10 µM; AID 488961; shares compounds with TRPC6 inhibitor;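 active = ratio signal rise beyond 5 SD above unstimulated control wells' mean, seen in both duplicate runs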
Each line names hits and unclear results; the compound was inactive in the other large screens (follow-up assays come after a bar, where shown).

CN1CCN(CC#CCC(O)(c2ccccc2)C2CCCC2)CC1 (stereo not given)	none
CC(C)N1CCc2c(sc(NC(=S)NC(=O)c3ccccc3)c2C#N)C1	TRPC6 act 48, TRPC4 act 71 | HEK293 MPD ctr-2 inactive | HEK293 MPD ctr 2-2 inactive | TRPC4 ctr mod 8.0% | TRPC4/MOR inh 2 inactive | TRPC6 block conf inactive | TRPC6 act confirm inactive
COC(=O)c1sc2nc(-c3ccccc3)nc(N3CCN(C)CC3)c2c1C	TRPC6 inhibitor -5.41 | HEK293 MPD ctr-2 -122.0% | HEK293 MPD ctr 2-2 inactive | TRPC4 ctr mod -29.0% | TRPC4/MOR inh 2 inactive | TRPC6 block conf inactive | TRPC6 act confirm inactive
COc1cc(OC)c2c(-c3ccccc3)cc(=O)oc2c1C(CCN1CCCCC1)c1ccc(N(C)C)cc1 (stereo not given)	TRPC6 inhibitor -6.2, TRPC4 act 116 | HEK293 MPD ctr-2 inactive | HEK293 MPD ctr 2-2 inactive | TRPC4 ctr mod 36% | TRPC4/MOR inh 2 104% | TRPC6 block conf 55% | TRPC6 act confirm inactive
CC(=O)Nc1ccc(NC(=O)CC(NC(=O)c2ccccc2)c2ccccc2)cc1 (stereo not given)	none
COC(=O)c1cc(S(=O)(=O)NCc2ccc(S(N)(=O)=O)cc2)oc1C	none
CCCCCC[N+](C)(C)CC/C=C1/c2ccccc2Sc2ccc(Cl)cc21	TRPC4 block -7, TRPC6 inhibitor -6.61 | TRPC4 sel inh 2 inactive | TRPC4 spec inactive | HEK293 MPD ctr 2-1 inactive | HEK293 MPD ctr-1 inactive | TRPC6 block conf 78.1% | TRPC6 act confirm inactive
O=C(O)COCC(=O)NCc1csc2ccccc12	none
CC1Cc2ccccc2N1S(=O)(=O)c1cccc(C(=O)N2CCN(c3ncccn3)CC2)c1 (stereo not given)	TRPC6 act 21 | HEK293 MPD ctr-2 130% | HEK293 MPD ctr 2-2 inactive | TRPC4 ctr mod 86% | TRPC4/MOR inh 2 86% | TRPC6 act confirm 174%
CN1CCN(CCCNC(=O)c2ccc3c(c2)N(Cc2ccccc2)CCS3)CC1	TRPC6 inhibitor -7.9 | TRPC4 sel inh 2 62% | TRPC4 spec inactive | HEK293 MPD ctr 2-1 inactive | HEK293 MPD ctr-1 inactive | TRPC6 block conf inactive | TRPC6 act confirm inactive
COC(=O)c1ccccc1NC(=O)CN1CCc2ccccc2C1	none
COc1ccc(-c2cc(C(F)(F)F)c3c(N)c(C(=O)NCCSC)sc3n2)cc1	none
N#CC(C#N)=C1c2cc(S(=O)(=O)NCCO)ccc2-c2ccc(S(=O)(=O)NCCO)cc21	TRPC6 inhibitor -5.2 | HEK293 MPD ctr-2 -138% | HEK293 MPD ctr 2-2 inactive | TRPC4 ctr mod -30% | TRPC4/MOR inh 2 inactive | TRPC6 block conf inactive | TRPC6 act confirm inactive
COc1cc2c(cc1OC)-c1cc(NCc3ccccn3)nc(=O)n1CC2	TRPC6 inhibitor -5.4 | HEK293 MPD ctr-2 -196% | HEK293 MPD ctr 2-2 inactive | TRPC4 ctr mod -34% | TRPC4/MOR inh 2 inactive | TRPC6 block conf inactive | TRPC6 act confirm inactive
O=C(COc1ccc(Br)cc1CO)Nc1ccc(F)cc1	none
CC(=O)c1c(C)nc(-c2ccc(Cl)cc2)nc1NC(=O)C(C)C	TRPC6 inhibitor -6.03 | HEK293 MPD ctr-2 inactive | HEK293 MPD ctr 2-2 106.5% | TRPC4 ctr mod 18.5% | TRPC4/MOR inh 2 inactive | TRPC6 block conf 71.5%
Cc1cc(C)c2nc3sc(C(=O)N4CCOCC4)c(N)c3cc2c1	TRPC6 act 23, TRPC6 inhibitor -5 | HEK293 MPD ctr-2 900% | HEK293 MPD ctr 2-2 83% | TRPC4 ctr mod 189% | TRPC4/MOR inh 2 inactive | TRPC6 block conf inactive | TRPC6 act confirm 297%
COc1cccc(-c2nc(SCC(=O)Nc3nc(-c4ccccc4)c(C)s3)[nH]c(=O)c2C#N)c1	none
Cc1c(C(=O)OCCN2CCCCC2)oc2ccccc12	TRPC6 inhibitor -8.58 | TRPC4 sel inh 2 inactive | TRPC4 spec 10.4% | HEK293 MPD ctr 2-1 inactive | HEK293 MPD ctr-1 14.8% | TRPC6 block conf inactive
CCCCCCN1C=CC(=C2C(=O)c3ccccc3C2=O)C=C1	none
CCOC(=O)C1CCN(S(=O)(=O)c2ccc3oc(=O)ccc3c2)CC1	none
COC(=O)c1[nH]c2ccc(C)cc2c1NC(=O)C(C)N1CCN(C2CCCCC2)CC1 (stereo not given)	none
COc1ccc2c(c1)N(C)/C(=C1/SC(=NCc3ccccc3)N(c3ccccc3)C1=O)S2	TRPC6 inhibitor -6.5 | HEK293 MPD ctr-2 inactive | HEK293 MPD ctr 2-2 inactive | TRPC4 ctr mod inactive | TRPC4/MOR inh 2 inactive | TRPC6 block conf inactive | TRPC6 act confirm inactive
O=[N+]([O-])c1ccc(N=Nc2c(Cl)cc(O)cc2Cl)cc1	TRPC6 inhibitor -9.6 | TRPC4 sel inh 2 27% | TRPC4 spec 5.7% | HEK293 MPD ctr 2-1 -26% | HEK293 MPD ctr-1 inactive | TRPC6 block conf 114% | TRPC6 act confirm inactive
CC(=O)[C@@]1(O)C(C)CC2C3C=C(C)C4=Cc5c(cnn5-c5ccccc5)C[C@]4(C)C3C(O)C[C@@]21C (stereo not given in full)	TRPC6 inhibitor -6.44 | HEK293 MPD ctr-2 inactive | HEK293 MPD ctr 2-2 inactive | TRPC4 ctr mod inactive | TRPC4/MOR inh 2 inactive | TRPC6 block conf inactive
CC(=O)N1CCN(C(=O)CSc2nnc(C)n2-c2ccccc2)CC1	none

Source: PubChem BioAssay
